Experimental data from ChEMBL document CHEMBL1629653, “CMY-31 and CMY-36 cephalosporinases encoded by ColE1-like plasmids” (Antimicrob Agents Chemother, 2009).
In brackets after ≈: the same amount, converted by molar mass.

Columns and labels:
[1] = tested on: Escherichia coli; assay: Antimicrobial activity against Escherichia coli DH5[alpha] harboring pB-c36 plasmid expressing cephalosporinase CMY-36 by agar dilution method; type: functional
[2] = tested on: Escherichia coli; assay: Antimicrobial activity against Escherichia coli DH5[alpha] harboring pB-c2 plasmid expressing cephalosporinase CMY-2 by agar dilution method; type: functional
[3] = tested on: Escherichia coli; assay: Antimicrobial activity against Escherichia coli DH5[alpha] harboring pB-c31 plasmid expressing cephalosporinase CMY-31 by agar dilution method; type: functional
[4] = Antimicrobial activity against Salmonella enterica serotype Newport AM17274 expressing CMY-31 cephalosporinase by agar dilution method; type: functional, Salmonella enterica subsp. enterica serovar Newport
Procedure, shortened: (§1)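 MICs of β-lactams determined by agar dilution against the clinical isolates.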

[5] = tested on: Escherichia coli; assay: Antimicrobial activity against Escherichia coli DH5[alpha] transformant harboring pH205 plasmid expressing cephalosporinase CMY-36 by agar dilution method; type: functional
[6] = tested on: Klebsiella pneumoniae; assay: Antimicrobial activity against Klebsiella pneumoniae HP205 expressing CMY-36 cephalosporinase by agar dilution method; type: functional; procedure, shortened: as §1
[7] = tested on: Escherichia coli; assay: Antimicrobial activity against Escherichia coli DH5[alpha] transformant harboring pA172 plasmid expressing cephalosporinase CMY-31 by agar dilution method; type: functional
[8] = tested on: Escherichia coli; assay: Antimicrobial activity against Escherichia coli DH5[alpha] harboring pBCSK plasmid by agar dilution method; type: functional
[9] = Inhibition of CMY-2 by UV spectrophotometer in presence of 100 uM of cephalothin
[10] = target: Class C beta-lactamase CMY-36 (Klebsiella pneumoniae, UniProt Q48435); assay: Inhibition of Klebsiella pneumoniae HP205 cephalosporinase CMY-36 by UV spectrophotometer in presence of 100 uM of cephalothin
[11] = Antimicrobial activity against Salmonella enterica serotype Newport AM17274 expressing CMY-31 cephalosporinase by agar dilution method in presence of clavulanic acid; type: functional, Salmonella enterica subsp. enterica serovar Newport; procedure, shortened: as §1
[12] = tested on: Klebsiella pneumoniae; assay: Antimicrobial activity against Klebsiella pneumoniae HP205 expressing CMY-36 cephalosporinase by agar dilution method in presence of clavulanic acid in presence of clavulanic acid; type: functional; procedure, shortened: as §1
[13] = tested on: Escherichia coli; assay: Antimicrobial activity against Escherichia coli DH5[alpha] harboring pB-c36 plasmid expressing cephalosporinase CMY-36 by agar dilution method in presence of clavulanic acid; type: functional
[14] = tested on: Escherichia coli; assay: Antimicrobial activity against Escherichia coli DH5[alpha] transformant harboring pH205 plasmid expressing cephalosporinase CMY-36 by agar dilution method in presence of clavulanic acid; type: functional
[15] = tested on: Escherichia coli; assay: Antimicrobial activity against Escherichia coli DH5[alpha] harboring pBCSK plasmid by agar dilution method in presence of clavulanic acid; type: functional
[16] = tested on: Escherichia coli; assay: Antimicrobial activity against Escherichia coli DH5[alpha] harboring pB-c31 plasmid expressing cephalosporinase CMY-31 by agar dilution method in presence of clavulanic acid; type: functional
[17] = tested on: Escherichia coli; assay: Antimicrobial activity against Escherichia coli DH5[alpha] harboring pB-c2 plasmid expressing cephalosporinase CMY-2 by agar dilution method in presence of clavulanic acid; type: functional
[18] = tested on: Escherichia coli; assay: Antimicrobial activity against Escherichia coli DH5[alpha] transformant harboring pA172 plasmid expressing cephalosporinase CMY-31 by agar dilution method in presence of clavulanic acid; type: functional
[19] = tested on: Escherichia coli; assay: Antimicrobial activity against Escherichia coli DH5[alpha] transformant harboring pA172 plasmid expressing cephalosporinase CMY-31 by agar dilution method in presence of Tazobactam; type: functional
[20] = tested on: Escherichia coli; assay: Antimicrobial activity against Escherichia coli DH5[alpha] transformant harboring pH205 plasmid expressing cephalosporinase CMY-36 by agar dilution method in presence of Tazobactam; type: functional
[21] = tested on: Klebsiella pneumoniae; assay: Antimicrobial activity against Klebsiella pneumoniae HP205 expressing CMY-36 cephalosporinase by agar dilution method in presence of Tazobactam; type: functional
[22] = tested on: Escherichia coli; assay: Antimicrobial activity against Escherichia coli DH5[alpha] harboring pB-c31 plasmid expressing cephalosporinase CMY-31 by agar dilution method in presence of Tazobactam; type: functional
[23] = tested on: Escherichia coli; assay: Antimicrobial activity against Escherichia coli DH5[alpha] harboring pB-c36 plasmid expressing cephalosporinase CMY-36 by agar dilution method in presence of Tazobactam; type: functional
[24] = tested on: Escherichia coli; assay: Antimicrobial activity against Escherichia coli DH5[alpha] harboring pBCSK plasmid by agar dilution method in presence of Tazobactam; type: functional
[25] = Antimicrobial activity against Salmonella enterica serotype Newport AM17274 expressing CMY-31 cephalosporinase by agar dilution method in presence of Tazobactam; type: functional, Salmonella enterica subsp. enterica serovar Newport
[26] = tested on: Escherichia coli; assay: Antimicrobial activity against Escherichia coli DH5[alpha] harboring pB-c2 plasmid expressing cephalosporinase CMY-2 by agar dilution method in presence of Tazobactam; type: functional

Sequence of Class C beta-lactamase CMY-36 (Q48435 whole entry): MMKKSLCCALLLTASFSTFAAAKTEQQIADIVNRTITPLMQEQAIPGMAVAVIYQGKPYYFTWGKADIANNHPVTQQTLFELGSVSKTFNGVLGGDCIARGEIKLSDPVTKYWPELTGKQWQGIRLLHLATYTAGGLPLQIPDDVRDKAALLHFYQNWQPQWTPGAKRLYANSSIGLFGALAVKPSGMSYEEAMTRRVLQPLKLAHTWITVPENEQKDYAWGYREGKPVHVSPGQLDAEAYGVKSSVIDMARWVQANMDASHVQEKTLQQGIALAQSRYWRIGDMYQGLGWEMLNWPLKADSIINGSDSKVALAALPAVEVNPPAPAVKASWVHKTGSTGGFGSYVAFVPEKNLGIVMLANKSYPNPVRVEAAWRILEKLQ

Question: For C[C@@H](O)[C@H]1C(=O)N2C(C(=O)O)=C(SCCNC=N)C[C@H]12 [IMIPENEM ANHYDROUS], which MIC [1] is on record?
Answer: 0.5 µg/mL (≈ 1.67 µM)

Question: What about the MIC [2] of the same compound?
Answer: 0.5 µg/mL (≈ 1.67 µM)

Question: What about the MIC [3] of the same compound?
Answer: 0.5 µg/mL (≈ 1.67 µM)

Question: What about the MIC [4] of the same compound?
Answer: 0.25 µg/mL (≈ 0.835 µM)

Question: And the MIC [5]?
Answer: 0.5 µg/mL (≈ 1.67 µM)

Question: What about the MIC [6] of the same compound?
Answer: 0.5 µg/mL (≈ 1.67 µM)

Question: What about the MIC [7] of the same compound?
Answer: 0.5 µg/mL (≈ 1.67 µM)

Question: Which MIC [1] does the source give for CO/N=C(\C(=O)N[C@@H]1C(=O)N2C(C(=O)O)=C(COC(C)=O)CS[C@H]12)c1csc(N)n1 [CEFOTAXIME] here?
Answer: 128 µg/mL (≈ 281 µM)

Question: And the MIC [2]?
Answer: 128 µg/mL (≈ 281 µM)

Question: What about the MIC [3] of the same compound?
Answer: 128 µg/mL (≈ 281 µM)

Question: What about the MIC [4] of the same compound?
Answer: 32 µg/mL (≈ 70.3 µM)

Question: And the MIC [5]?
Answer: 32 µg/mL (≈ 70.3 µM)

Question: What about the MIC [6] of the same compound?
Answer: 32 µg/mL (≈ 70.3 µM)

Question: And the MIC [8]?
Answer: 0.12 µg/mL (≈ 0.263 µM)

Question: What about the MIC [7] of the same compound?
Answer: 32 µg/mL (≈ 70.3 µM)

Question: Which MIC [1] does the source give for CO[C@@]1(NC(=O)Cc2cccs2)C(=O)N2C(C(=O)O)=C(COC(N)=O)CS[C@@H]21 [CEFOXITIN] here?
Answer: > 256 µg/mL

Question: And the MIC [2]?
Answer: > 256 µg/mL

Question: What about the MIC [3] of the same compound?
Answer: > 256 µg/mL

Question: What about the MIC [4] of the same compound?
Answer: > 256 µg/mL

Question: What about the MIC [5] of the same compound?
Answer: > 256 µg/mL

Question: What about the MIC [6] of the same compound?
Answer: > 256 µg/mL

Question: And the MIC [8]?
Answer: 4 µg/mL (≈ 9.36 µM)

Question: And the MIC [7]?
Answer: > 256 µg/mL

Question: For CC(C)(O/N=C(\C(=O)N[C@@H]1C(=O)N2C(C(=O)[O-])=C(C[n+]3ccccc3)CS[C@H]12)c1csc(N)n1)C(=O)O [CEFTAZIDIME], which MIC [1] is on record?
Answer: 256 µg/mL (≈ 468 µM)

Question: What about the MIC [2] of the same compound?
Answer: 256 µg/mL (≈ 468 µM)

Question: And the MIC [3]?
Answer: 256 µg/mL (≈ 468 µM)

Question: What about the MIC [4] of the same compound?
Answer: 32 µg/mL (≈ 58.5 µM)

Question: What about the MIC [5] of the same compound?
Answer: 128 µg/mL (≈ 234 µM)

Question: And the MIC [6]?
Answer: 64 µg/mL (≈ 117 µM)

Question: And the MIC [8]?
Answer: 0.5 µg/mL (≈ 0.915 µM)

Question: What about the MIC [7] of the same compound?
Answer: 128 µg/mL (≈ 234 µM)

Question: For C[C@]1(/C=C\C#N)[C@H](C(=O)O)N2C(=O)C[C@H]2S1(=O)=O, which IC50 [9] is on record?
Answer: 300 nM

Question: What about the IC50 [10] of the same compound?
Answer: 300 nM

Question: With CO/N=C(\C(=O)N[C@@H]1C(=O)N2C(C(=O)O)=C(CSc3nc(=O)c(O)nn3C)CS[C@H]12)c1csc(N)n1 [CEFTRIAXONE] as the compound, how does the MIC [1] read?
Answer: 128 µg/mL (≈ 231 µM)

Question: What about the MIC [2] of the same compound?
Answer: 128 µg/mL (≈ 231 µM)

Question: And the MIC [3]?
Answer: 256 µg/mL (≈ 462 µM)

Question: And the MIC [4]?
Answer: 16 µg/mL (≈ 28.9 µM)

Question: What about the MIC [5] of the same compound?
Answer: 64 µg/mL (≈ 115 µM)

Question: What about the MIC [6] of the same compound?
Answer: 32 µg/mL (≈ 57.7 µM)

Question: What about the MIC [8] of the same compound?
Answer: 0.12 µg/mL (≈ 0.216 µM)

Question: What about the MIC [7] of the same compound?
Answer: 32 µg/mL (≈ 57.7 µM)

Question: For CC1(C)S[C@@H]2[C@H](NC(=O)[C@H](N)c3ccc(O)cc3)C(=O)N2[C@H]1C(=O)O [AMOXICILLIN], which MIC [11] is on record?
Answer: > 64 µg/mL

Question: And the MIC [1]?
Answer: > 256 µg/mL

Question: What about the MIC [2] of the same compound?
Answer: > 256 µg/mL

Question: And the MIC [3]?
Answer: > 256 µg/mL

Question: What about the MIC [4] of the same compound?
Answer: > 256 µg/mL

Question: And the MIC [5]?
Answer: > 256 µg/mL

Question: What about the MIC [6] of the same compound?
Answer: > 256 µg/mL

Question: And the MIC [12]?
Answer: > 64 µg/mL

Question: And the MIC [13]?
Answer: > 64 µg/mL

Question: What about the MIC [8] of the same compound?
Answer: 2 µg/mL (≈ 5.47 µM)

Question: And the MIC [14]?
Answer: > 64 µg/mL

Question: And the MIC [7]?
Answer: > 256 µg/mL

Question: And the MIC [15]?
Answer: 2 µg/mL

Question: And the MIC [16]?
Answer: > 64 µg/mL

Question: What about the MIC [17] of the same compound?
Answer: > 64 µg/mL

Question: What about the MIC [18] of the same compound?
Answer: > 64 µg/mL

Question: What does the source list for CO/N=C(\C(=O)N[C@@H]1C(=O)N2C(C(=O)O)=C(COC(N)=O)CS[C@H]12)c1ccco1 [CEFUROXIME]?
Answer: MIC [1]: > 256 µg/mL; MIC [2]: > 256 µg/mL; MIC [3]: > 256 µg/mL; MIC [4]: > 256 µg/mL; MIC [5]: > 256 µg/mL; MIC [6]: > 256 µg/mL; MIC [8]: 2 µg/mL (≈ 4.71 µM); MIC [7]: > 256 µg/mL

Question: For CC1(C)S[C@@H]2[C@H](NC(=O)[C@H](C(=O)O)c3ccsc3)C(=O)N2[C@H]1C(=O)O [TICARCILLIN], which MIC [1] is on record?
Answer: > 256 µg/mL

Question: What about the MIC [2] of the same compound?
Answer: > 256 µg/mL

Question: And the MIC [3]?
Answer: > 256 µg/mL

Question: And the MIC [4]?
Answer: > 256 µg/mL

Question: And the MIC [5]?
Answer: > 256 µg/mL

Question: And the MIC [6]?
Answer: > 256 µg/mL

Question: And the MIC [8]?
Answer: 2 µg/mL (≈ 5.2 µM)

Question: What about the MIC [7] of the same compound?
Answer: > 256 µg/mL

Question: For CO/N=C(\C(=O)N[C@@H]1C(=O)N2C(C(=O)[O-])=C(C[N+]3(C)CCCC3)CS[C@H]12)c1csc(N)n1, which MIC [1] is on record?
Answer: 0.25 µg/mL (≈ 0.52 µM)

Question: And the MIC [2]?
Answer: 0.25 µg/mL (≈ 0.52 µM)

Question: What about the MIC [3] of the same compound?
Answer: 0.25 µg/mL (≈ 0.52 µM)

Question: And the MIC [4]?
Answer: 0.12 µg/mL (≈ 0.25 µM)

Question: What about the MIC [5] of the same compound?
Answer: 0.25 µg/mL (≈ 0.52 µM)

Question: What about the MIC [7] of the same compound?
Answer: 0.12 µg/mL (≈ 0.25 µM)

Question: Which results are given for CCN1CCN(C(=O)N[C@@H](C(=O)N[C@@H]2C(=O)N3[C@@H]2SC(C)(C)[C@@H]3C(=O)O)c2ccccc2)C(=O)C1=O [PIPERACILLIN]?
Answer: MIC [1]: 256 µg/mL (≈ 495 µM); MIC [19]: 32 µg/mL; MIC [2]: 256 µg/mL (≈ 495 µM); MIC [20]: 32 µg/mL; MIC [3]: 256 µg/mL (≈ 495 µM); MIC [4]: 64 µg/mL (≈ 124 µM); MIC [5]: 128 µg/mL (≈ 247 µM); MIC [21]: 32 µg/mL; MIC [22]: 64 µg/mL; MIC [6]: 128 µg/mL (≈ 247 µM); MIC [23]: 64 µg/mL; MIC [24]: 0.5 µg/mL; MIC [25]: 16 µg/mL; MIC [26]: 64 µg/mL; MIC [8]: 1 µg/mL (≈ 1.93 µM); MIC [7]: 128 µg/mL (≈ 247 µM)

Question: Which IC50 [9] does the source give for Cc1onc(-c2ccccc2Cl)c1C(=O)N[C@@H]1C(=O)N2[C@@H]1SC(C)(C)[C@@H]2C(=O)O [CLOXACILLIN] here?
Answer: 4 nM

Question: And the IC50 [10]?
Answer: 4 nM
